Hits are enriched below; roughly 9.2% of the tested compounds scored in any of these assays.
L major viab – inhibitors of Leishmania major promastigote growth; inhibition, % at 10 µM; actives 9% (n = 200,000); Leishmania major promastigotes, resazurin fluorescence viability; AID 1063; in the data active = inhibition above about 50%;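 note: promastigotes grown with compound for 44 hours at 28 °C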
Dynein cargo inh – dynein cargo transport inhibition. 3617.4 mouse cells, GR-EGFP nuclear translocation imaging; test concentration mostly 20 µM; stimulated with dexamethasone, 1 µM; stronger effect = lower value. z-score, hits read low. actives 0.47% (n = 220,000). AID 1381;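 active = plate z-score of nuclear minus cytoplasmic receptor signal below a set negative limit, without overly bright fluorescence or cell loss, cut at about -3.5 in these data, passing the limit was not always enough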;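 note: z-score of nuclear minus cytoplasmic ring GR-EGFP intensity difference per well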
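Schedule: 48 h induction, then 1 h compound, then 30 min agonist, 37 °C. Buffer or medium: tetracycline-free induction medium containing charcoal-stripped FBS. Reagent: 1.0 µM final dexamethasone stimulus. Evaluation: nuclear versus cytoplasmic GR-EGFP signal, averaged per well. Signal: high-content fluorescence imaging after fixation.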
Autophagy HCS – autophagy modulation, high-content screen. calls only at 10 µM (by protocol). actives 0.98% (n = 190,000). MEF GFP-LC3 puncta imaging; test concentration mostly 10 µM;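 active = percentage of spot-positive cells more than 3 SD above its plate mean, without a fluorescence outlier flag or 80% toxicity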;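 note: spot-positive cell cutoff set from DMSO-treated cells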
HCT116 PTEN-null – suppresses growth of cells with PTEN deletion | actives 1.2% (n = 140,000) | viability, % at 10 µM | HCT116 PTEN-null viability, CellTiter-Glo, 60 h; stronger effect = lower value;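 active = viability at or below a set limit, 4 SD under the median of all tested compounds, cut at about 3.7% in these data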;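 note: PTEN knockout HCT116 line with beta catenin targeted HCT116 as companion control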
bCat KO growth – beta-catenin-lacking colon tumor cell growth suppression. HCT116 beta-catenin knockout viability, CellTiter-Glo, 60 h; stronger effect = lower value. viability, % at 10 µM. actives 1.5% (n = 140,000);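 active = viability at or under a set limit, the compound median less 4 SD, cut at about 6% in these data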;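 note: 0% = Hyamine 1622 control at 20 µM and 100% = untreated cell control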
Starred values were filed as active, the others as inactive; i = inactive; . = no result given; + = active, no number.

SMILES	L major viab	Dynein cargo inh	Autophagy HCS	HCT116 PTEN-null	bCat KO growth
Cc1c(Cl)cccc1-c1ccc(/C=N/n2cnnc2)o1	69*	0.2	i	87	90
CC1=C2C(CCS2(=O)=O)CC2(C1)C(=O)OC(C)(C)OC2=O (stereo not given)	-6	-0.13	i	116	102
Cc1nc(-c2cc(-c3nc(-c4ccc(C(C)(C)C)cc4)no3)no2)cs1	.	0.37	.	.	.
COc1ccc(CCNC(=O)Cn2cc(C(F)(F)F)cc(Cl)c2=O)cc1OC	-5	-0.55	i	97	91
COc1ccc2cc(C(=O)C3CCCN(Cc4ccccn4)C3)ccc2c1 (stereo not given)	5	-0.037	i	.	.
O=c1c2cn[nH]c2[nH]c(=S)n1-c1ccccc1F	-5	-1.1	i	95	101
OC(CNCc1ccccc1)Cn1ccc2ccccc21 (stereo not given)	96*	-0.86	i	97	90
CN(C)CCNS(=O)(=O)c1ccc(N2CCN(c3ccc(F)cc3)CC2)c([N+](=O)[O-])c1	98*	0.7	i	69	51
CCN(CC)CCn1c(=N)n(CC(O)COc2ccccc2)c2ccccc21 (stereo not given)	.	1.3	.	.	.
C=CSc1sc(Cl)c(N2CCOCC2)c1[N+](=O)[O-]	2	-3	i	.	.
Cc1cc(C(=O)CN2C(=O)NC(C)(c3cccc(Br)c3)C2=O)c(C)n1Cc1ccco1 (stereo not given)	34	-0.93	i	3.4*	1.8*
CCOC(=O)C1CCCN(S(=O)(=O)c2cccc3cccnc23)C1 (stereo not given)	-5	-0.55	i	89	86
CCOC(=O)Cn1c(S(=O)(=O)Cc2cccc(F)c2)nc(-c2ccccc2)c1-c1ccccc1	90*	-0.55	i	72	68
Cc1cn2c(nc1=O)OC1CC2OC1CO (stereo not given)	.	-0.52	.	.	.
CC(/C=C/c1cccc([N+](=O)[O-])c1)=N\NC(=O)c1ccncc1	55*	-0.7	i	28	20
O=[N+]([O-])c1cc(CN2CCCC2)ccc1Sc1ccc(Cl)cc1	95*	-0.45	i	.	.
Cc1ccc(-n2c(C)cc(C(=O)CSc3n[nH]c(N)n3)c2C)cc1	95*	0.55	i	60	48
Cc1ccc(/C(C#N)=C\c2ccc(N3CCOCC3)o2)cc1	9	-3	i	69	54
CCCCc1ccc(NC(=S)N2CCC(O)CC2)cc1	-7	-0.71	i	.	.
CC(O)CNc1cnccn1 (stereo not given)	-1	0.77	i	.	.
COc1ccccc1/C=C(/C(=O)OCC(=O)Nc1ccccc1C)c1ccccc1	-4	1.2	i	89	91
OCCCCNCc1ccc(OCc2ccccc2)cc1	90*	1.3	i	95	77
O=C(NC(=S)N(CCO)Cc1ccccc1)c1ccc(S(=O)(=O)N2CCCC2)cc1	0	-1	i	.	.
Cc1noc(C)c1COc1cccc(C(=O)Nc2ccc(OCc3ccccc3)cc2)c1	53*	-1.2	i	67	60
Nc1nc2n(n1)C(c1cccc(Br)c1)CC(c1ccc(F)cc1)N2 (stereo not given)	93*	0.44	.	90	101
SMILES	L major viab	Dynein cargo inh	Autophagy HCS	HCT116 PTEN-null	bCat KO growth
Cc1c(C(=O)NCc2cccnc2)oc2ccc(S(=O)(=O)N3CC(C)CC(C)C3)cc12 (stereo not given)	-2	-0.2	i	89	94
Cc1sc2ncn(CC(=O)NCCCC(=O)N3CCN(c4ncccn4)CC3)c(=O)c2c1C	8	1.8	i	105	102
COc1ccccc1NS(=O)(=O)c1cc(NC(=O)c2cc[n+]([O-])cc2)ccc1N1CCCC1	-2	0.91	i	.	.
CCOC(=O)c1c(C)[nH]c(C)c1C(=O)COC(=O)c1ccc(Cl)c(S(N)(=O)=O)c1	0	1	i	94	89
C/C(=N\NC(=O)C1(C)CC1(Br)Br)c1cccc(NC(=O)C(C)(C)C)c1 (stereo not given)	60*	-0.012	i	94	90
CC(C)(C)C(=O)/C=c1\[nH]c(=O)/c(=C\c2ccc(C#N)cc2)s1	60*	-0.81	i	30	29
CCc1nnc(SCC(=O)Nc2ccccc2Cl)nc1CC	-9	-0.77	i	.	.
CCCC(=O)c1ccc(N2CCC(C)CC2)c(F)c1	-2	0.19	i	83	81
Cc1ccc(C(=O)Nc2ccc(C(=O)N/N=C/c3c[nH]c4ccccc34)cc2)cc1	73*	-0.084	i	49	49
O=C(CSc1nc2[nH]ncc2c(=O)n1-c1ccc(Cl)c(Cl)c1)NCc1ccccc1Cl	77*	0.014	i	.	.
Cn1c(C(C)(O)C(O)c2ccccc2)nc2ccccc21 (stereo not given)	-5	-0.62	i	91	105
COc1ccc(N=C2NN=C(c3c(C)[nH]c4ccccc34)CS2)cc1	48	0.19	i	5	3.8*
C=C(C)C1CC=C(CN2CC(C)OC(C)C2)CC1 (stereo not given)	88*	0.1	i	101	98
CC1CCN(CC(=O)N2c3ccccc3CCc3ccccc32)CC1	11	-0.59	i	0.8*	0.8*
O=C(Nc1nc2ccc(SC(F)F)cc2s1)c1ccc(NS(=O)(=O)c2ccc(F)c(F)c2)cc1	69*	-0.29	i	58	72
CC(=O)N1CCC(N(C(=O)Nc2c(F)cccc2F)C(C)C)CC1	-7	-0.69	i	94	101
COc1ccc(CNC(=O)CSc2cccc3cccnc23)cc1	.	1.1	.	.	.
COc1ccc(NC(=O)CCN2CCN(S(=O)(=O)c3ccc(C(C)C)cc3)CC2)cc1	3	-0.85	i	55	45
NC(N)=NNC(=O)c1ccccc1Cl	-3	-0.58	i	107	103
CCCS(=O)(=O)N1CCN(Cc2ccccc2OCC)CC1	-4	-0.86	i	92	92
COc1ccc(C(=O)c2cnc3ccccc3c2-c2ccccc2)cc1	30	-0.2	i	70	71
Cc1cccc(C(C)C)c1NC(=O)CN(C)Cc1cccc(F)c1	72*	-0.64	i	85	82
CCOC(=O)c1cc(-c2nnc(-c3ccc(Oc4ccccc4)cc3)o2)c(C)nc1C	-8	-0.33	.	72	75
CCCCN(CCCC)S(=O)(=O)c1ccc(NC(=O)c2cccs2)cc1	94*	-0.65	i	7	8
Cc1[nH]c2ccc(F)cc2c1CCN(Cc1cccnc1)C(=S)Nc1ccc(F)cc1	100*	-0.87	i	.	.
Cn1cc(C(=O)N/N=C/C(Br)=C\c2ccccc2)ccc1=O	80*	-0.37	i	6	14
CCN(CC)S(=O)(=O)c1ccc(Cl)c(NC(=O)COc2ccc(OC)cc2[N+](=O)[O-])c1	8	3.9	i	87	82
COc1cc(/C=C(\C#N)C(=O)NCC2CCCO2)ccc1O (stereo not given)	11	0.62	i	104	98
FC(F)(F)c1cccc(N2CCN(CC3CC4C=CC3C4)CC2)c1 (stereo not given)	82*	-0.074	i	88	84

Compound activity from PubChem.
